How the values were obtained:
[1] = Inhibition of GST-tagged human MLL1 Cys1188Ala mutant (1147 to 1203 residues) expressed in Escherichia coli BL21 cells incubated for 30 mins by fluorescence polarization assay
[2] = target: T1, Lysine-specific demethylase 2A (Homo sapiens, UniProt Q9Y2K7); test: Inhibition of GST-tagged human KDM2A (562 to 618 residues) expressed in Escherichia coli BL21 cells incubated for 30 mins by fluorescence polarization assay
T1 sequence (Q9Y2K7 whole entry): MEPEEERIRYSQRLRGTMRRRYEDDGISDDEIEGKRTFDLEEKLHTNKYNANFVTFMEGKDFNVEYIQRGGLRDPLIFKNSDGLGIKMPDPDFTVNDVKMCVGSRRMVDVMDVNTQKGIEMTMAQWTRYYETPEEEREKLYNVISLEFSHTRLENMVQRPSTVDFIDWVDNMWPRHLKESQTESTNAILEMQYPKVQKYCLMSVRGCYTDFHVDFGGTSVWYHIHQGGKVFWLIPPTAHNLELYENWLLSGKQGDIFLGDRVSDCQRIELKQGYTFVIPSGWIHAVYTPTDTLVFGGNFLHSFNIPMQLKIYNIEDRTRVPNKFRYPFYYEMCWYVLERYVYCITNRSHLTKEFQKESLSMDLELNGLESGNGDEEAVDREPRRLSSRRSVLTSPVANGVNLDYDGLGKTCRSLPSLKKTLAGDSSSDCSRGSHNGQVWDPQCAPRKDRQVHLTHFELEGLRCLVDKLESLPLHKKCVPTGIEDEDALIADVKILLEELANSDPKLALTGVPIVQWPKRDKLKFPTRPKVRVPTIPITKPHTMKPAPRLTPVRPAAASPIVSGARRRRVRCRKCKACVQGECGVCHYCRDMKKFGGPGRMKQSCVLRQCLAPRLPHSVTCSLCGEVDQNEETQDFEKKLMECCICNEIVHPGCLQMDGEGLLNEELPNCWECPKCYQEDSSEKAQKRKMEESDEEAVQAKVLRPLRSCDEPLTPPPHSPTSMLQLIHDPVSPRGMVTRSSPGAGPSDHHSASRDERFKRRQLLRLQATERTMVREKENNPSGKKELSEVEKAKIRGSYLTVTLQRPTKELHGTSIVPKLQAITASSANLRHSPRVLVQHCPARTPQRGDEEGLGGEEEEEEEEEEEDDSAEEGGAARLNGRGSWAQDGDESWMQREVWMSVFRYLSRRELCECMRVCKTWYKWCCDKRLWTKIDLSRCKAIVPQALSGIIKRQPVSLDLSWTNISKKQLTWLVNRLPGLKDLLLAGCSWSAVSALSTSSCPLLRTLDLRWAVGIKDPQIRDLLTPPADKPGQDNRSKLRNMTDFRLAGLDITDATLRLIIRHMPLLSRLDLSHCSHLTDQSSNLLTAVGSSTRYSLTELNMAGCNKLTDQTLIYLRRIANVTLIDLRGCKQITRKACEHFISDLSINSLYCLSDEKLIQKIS
How it was run: (§1)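 Competition fluorescence polarization assay. CXXC domain protein is held at 2× its own KD. All domains are expressed and purified by the same method. Standard deviations come from three separate measurements.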

[3] = target: T2, F-box/LRR-repeat protein 19 (Homo sapiens, UniProt Q6PCT2); test: Inhibition of GST-tagged human FBXL19 (31 to 86 residues) expressed in Escherichia coli BL21 cells incubated for 30 mins by fluorescence polarization assay; how it was run: as §1
T2 sequence (Q6PCT2 whole entry): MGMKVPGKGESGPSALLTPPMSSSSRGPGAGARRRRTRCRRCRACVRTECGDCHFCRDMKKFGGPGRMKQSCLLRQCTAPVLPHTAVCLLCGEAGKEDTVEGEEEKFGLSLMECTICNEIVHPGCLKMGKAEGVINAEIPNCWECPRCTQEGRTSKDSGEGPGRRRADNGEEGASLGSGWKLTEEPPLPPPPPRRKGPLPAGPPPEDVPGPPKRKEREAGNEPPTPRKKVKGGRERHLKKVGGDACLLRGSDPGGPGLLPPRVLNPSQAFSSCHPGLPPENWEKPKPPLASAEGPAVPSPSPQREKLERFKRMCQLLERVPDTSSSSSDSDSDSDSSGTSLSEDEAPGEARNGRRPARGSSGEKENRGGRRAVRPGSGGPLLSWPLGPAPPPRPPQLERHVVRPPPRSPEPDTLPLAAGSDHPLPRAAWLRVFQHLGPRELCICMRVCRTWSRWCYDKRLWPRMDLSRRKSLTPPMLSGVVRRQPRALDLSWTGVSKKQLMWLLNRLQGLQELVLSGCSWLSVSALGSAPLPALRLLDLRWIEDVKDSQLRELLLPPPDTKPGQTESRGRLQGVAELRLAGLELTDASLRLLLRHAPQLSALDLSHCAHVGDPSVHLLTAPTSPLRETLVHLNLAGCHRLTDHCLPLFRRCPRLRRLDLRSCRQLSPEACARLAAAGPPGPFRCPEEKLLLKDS

[4] = target: T3, CXXC-type zinc finger protein 5 (Homo sapiens, UniProt Q7LFL8); test: Inhibition of GST-tagged human CXXC5 (255 to 305 residues) expressed in Escherichia coli BL21 cells incubated for 30 mins by fluorescence polarization assay; how it was run: as §1
T3 sequence (Q7LFL8 whole entry): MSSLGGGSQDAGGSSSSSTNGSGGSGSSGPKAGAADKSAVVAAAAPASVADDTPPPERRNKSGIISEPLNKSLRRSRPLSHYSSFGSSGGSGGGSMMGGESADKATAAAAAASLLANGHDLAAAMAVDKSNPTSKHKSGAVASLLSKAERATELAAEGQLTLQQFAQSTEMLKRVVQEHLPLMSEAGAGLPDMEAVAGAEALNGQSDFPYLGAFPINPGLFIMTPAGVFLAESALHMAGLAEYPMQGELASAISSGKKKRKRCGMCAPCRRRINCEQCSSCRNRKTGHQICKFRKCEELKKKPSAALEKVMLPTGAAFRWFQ

[5] = target: Histone-lysine N-methyltransferase 2A (Homo sapiens, UniProt Q03164); test: Inhibition of GST-tagged human MLL1 (1147 to 1203 residues) expressed in Escherichia coli BL21 cells incubated for 30 mins by fluorescence polarization assay; how it was run: as §1
[6] = target: T4, CXXC-type zinc finger protein 4 (Homo sapiens, UniProt Q9H2H0); test: Inhibition of GST-tagged human IDAX (130 to 181 residues) expressed in Escherichia coli BL21 cells incubated for 30 mins by fluorescence polarization assay; how it was run: as §1
T4 sequence (Q9H2H0 whole entry): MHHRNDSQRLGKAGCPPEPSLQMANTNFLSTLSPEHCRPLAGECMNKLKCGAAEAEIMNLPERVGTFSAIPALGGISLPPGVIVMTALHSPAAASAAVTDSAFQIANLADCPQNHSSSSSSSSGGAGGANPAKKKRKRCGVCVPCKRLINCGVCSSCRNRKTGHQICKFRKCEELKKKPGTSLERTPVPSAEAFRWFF

Chain of Histone-lysine N-methyltransferase 2A (Q03164 1-2718 limits assumed): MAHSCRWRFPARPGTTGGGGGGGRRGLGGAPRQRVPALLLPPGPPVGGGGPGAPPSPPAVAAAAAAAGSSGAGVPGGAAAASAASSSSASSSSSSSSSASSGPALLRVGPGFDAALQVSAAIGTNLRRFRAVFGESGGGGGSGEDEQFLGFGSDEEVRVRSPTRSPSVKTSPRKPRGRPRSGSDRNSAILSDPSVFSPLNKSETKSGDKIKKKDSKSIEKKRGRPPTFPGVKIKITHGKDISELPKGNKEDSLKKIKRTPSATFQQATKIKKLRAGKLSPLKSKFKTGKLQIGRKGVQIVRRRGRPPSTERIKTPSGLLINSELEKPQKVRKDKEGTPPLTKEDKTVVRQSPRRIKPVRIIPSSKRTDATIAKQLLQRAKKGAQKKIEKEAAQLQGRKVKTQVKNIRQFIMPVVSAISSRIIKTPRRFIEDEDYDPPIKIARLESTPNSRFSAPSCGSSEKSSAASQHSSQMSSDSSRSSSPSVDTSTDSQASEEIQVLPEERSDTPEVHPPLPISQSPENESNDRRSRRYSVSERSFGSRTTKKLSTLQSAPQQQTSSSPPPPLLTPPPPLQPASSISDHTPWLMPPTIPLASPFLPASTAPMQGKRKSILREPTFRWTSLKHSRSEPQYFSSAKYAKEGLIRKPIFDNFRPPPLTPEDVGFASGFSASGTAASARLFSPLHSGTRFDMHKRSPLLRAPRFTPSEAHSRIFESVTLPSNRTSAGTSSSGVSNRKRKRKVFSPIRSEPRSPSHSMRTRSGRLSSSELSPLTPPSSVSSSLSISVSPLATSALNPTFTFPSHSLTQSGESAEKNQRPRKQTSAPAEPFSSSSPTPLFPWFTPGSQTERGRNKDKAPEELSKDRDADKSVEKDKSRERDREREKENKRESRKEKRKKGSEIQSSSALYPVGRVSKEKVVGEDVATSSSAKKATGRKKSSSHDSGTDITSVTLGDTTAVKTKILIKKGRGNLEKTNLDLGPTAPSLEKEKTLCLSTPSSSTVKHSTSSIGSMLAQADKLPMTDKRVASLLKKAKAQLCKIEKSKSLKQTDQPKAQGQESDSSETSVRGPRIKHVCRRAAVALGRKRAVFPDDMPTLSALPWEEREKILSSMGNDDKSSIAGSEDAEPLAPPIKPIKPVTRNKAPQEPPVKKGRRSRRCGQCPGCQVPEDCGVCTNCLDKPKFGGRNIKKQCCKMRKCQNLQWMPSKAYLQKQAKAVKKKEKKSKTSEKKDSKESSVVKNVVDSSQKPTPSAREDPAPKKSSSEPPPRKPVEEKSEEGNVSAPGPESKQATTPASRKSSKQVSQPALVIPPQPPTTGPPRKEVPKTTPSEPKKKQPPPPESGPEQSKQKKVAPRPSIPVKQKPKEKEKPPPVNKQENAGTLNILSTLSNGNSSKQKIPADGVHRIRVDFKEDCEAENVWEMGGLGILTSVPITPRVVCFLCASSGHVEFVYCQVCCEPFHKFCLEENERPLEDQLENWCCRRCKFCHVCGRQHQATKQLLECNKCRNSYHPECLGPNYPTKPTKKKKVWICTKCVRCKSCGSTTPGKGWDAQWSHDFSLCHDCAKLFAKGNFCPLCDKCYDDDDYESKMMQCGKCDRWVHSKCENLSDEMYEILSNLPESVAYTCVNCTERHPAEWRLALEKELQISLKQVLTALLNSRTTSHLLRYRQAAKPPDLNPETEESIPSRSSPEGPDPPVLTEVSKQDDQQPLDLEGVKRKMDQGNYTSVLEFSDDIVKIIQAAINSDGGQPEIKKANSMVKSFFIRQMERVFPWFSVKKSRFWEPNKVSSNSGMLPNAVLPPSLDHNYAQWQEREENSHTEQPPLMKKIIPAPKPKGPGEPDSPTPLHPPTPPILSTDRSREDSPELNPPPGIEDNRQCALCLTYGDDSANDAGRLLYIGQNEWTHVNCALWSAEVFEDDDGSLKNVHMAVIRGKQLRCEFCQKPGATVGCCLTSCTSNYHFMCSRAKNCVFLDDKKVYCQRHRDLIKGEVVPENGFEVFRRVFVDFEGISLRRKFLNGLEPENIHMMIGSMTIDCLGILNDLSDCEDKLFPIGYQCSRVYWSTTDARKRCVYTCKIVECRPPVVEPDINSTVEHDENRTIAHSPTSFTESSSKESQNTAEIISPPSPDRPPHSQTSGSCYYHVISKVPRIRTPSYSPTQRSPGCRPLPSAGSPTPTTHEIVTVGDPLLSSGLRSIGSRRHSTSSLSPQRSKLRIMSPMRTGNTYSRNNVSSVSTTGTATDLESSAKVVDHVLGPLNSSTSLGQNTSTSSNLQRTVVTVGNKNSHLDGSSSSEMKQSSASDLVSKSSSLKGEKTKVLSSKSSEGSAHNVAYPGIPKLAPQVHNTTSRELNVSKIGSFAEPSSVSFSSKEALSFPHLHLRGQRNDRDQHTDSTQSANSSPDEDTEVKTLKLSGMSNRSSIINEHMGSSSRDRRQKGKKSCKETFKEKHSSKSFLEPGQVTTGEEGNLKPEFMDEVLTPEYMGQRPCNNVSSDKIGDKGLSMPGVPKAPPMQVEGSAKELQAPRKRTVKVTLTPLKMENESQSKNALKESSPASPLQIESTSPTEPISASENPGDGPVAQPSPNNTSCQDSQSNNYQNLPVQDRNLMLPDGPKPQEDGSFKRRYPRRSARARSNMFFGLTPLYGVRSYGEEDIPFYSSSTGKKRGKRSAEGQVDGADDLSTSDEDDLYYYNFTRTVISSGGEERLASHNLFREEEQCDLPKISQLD
Chain of Histone-lysine N-methyltransferase 2A (Q03164 2719-3969 limits assumed): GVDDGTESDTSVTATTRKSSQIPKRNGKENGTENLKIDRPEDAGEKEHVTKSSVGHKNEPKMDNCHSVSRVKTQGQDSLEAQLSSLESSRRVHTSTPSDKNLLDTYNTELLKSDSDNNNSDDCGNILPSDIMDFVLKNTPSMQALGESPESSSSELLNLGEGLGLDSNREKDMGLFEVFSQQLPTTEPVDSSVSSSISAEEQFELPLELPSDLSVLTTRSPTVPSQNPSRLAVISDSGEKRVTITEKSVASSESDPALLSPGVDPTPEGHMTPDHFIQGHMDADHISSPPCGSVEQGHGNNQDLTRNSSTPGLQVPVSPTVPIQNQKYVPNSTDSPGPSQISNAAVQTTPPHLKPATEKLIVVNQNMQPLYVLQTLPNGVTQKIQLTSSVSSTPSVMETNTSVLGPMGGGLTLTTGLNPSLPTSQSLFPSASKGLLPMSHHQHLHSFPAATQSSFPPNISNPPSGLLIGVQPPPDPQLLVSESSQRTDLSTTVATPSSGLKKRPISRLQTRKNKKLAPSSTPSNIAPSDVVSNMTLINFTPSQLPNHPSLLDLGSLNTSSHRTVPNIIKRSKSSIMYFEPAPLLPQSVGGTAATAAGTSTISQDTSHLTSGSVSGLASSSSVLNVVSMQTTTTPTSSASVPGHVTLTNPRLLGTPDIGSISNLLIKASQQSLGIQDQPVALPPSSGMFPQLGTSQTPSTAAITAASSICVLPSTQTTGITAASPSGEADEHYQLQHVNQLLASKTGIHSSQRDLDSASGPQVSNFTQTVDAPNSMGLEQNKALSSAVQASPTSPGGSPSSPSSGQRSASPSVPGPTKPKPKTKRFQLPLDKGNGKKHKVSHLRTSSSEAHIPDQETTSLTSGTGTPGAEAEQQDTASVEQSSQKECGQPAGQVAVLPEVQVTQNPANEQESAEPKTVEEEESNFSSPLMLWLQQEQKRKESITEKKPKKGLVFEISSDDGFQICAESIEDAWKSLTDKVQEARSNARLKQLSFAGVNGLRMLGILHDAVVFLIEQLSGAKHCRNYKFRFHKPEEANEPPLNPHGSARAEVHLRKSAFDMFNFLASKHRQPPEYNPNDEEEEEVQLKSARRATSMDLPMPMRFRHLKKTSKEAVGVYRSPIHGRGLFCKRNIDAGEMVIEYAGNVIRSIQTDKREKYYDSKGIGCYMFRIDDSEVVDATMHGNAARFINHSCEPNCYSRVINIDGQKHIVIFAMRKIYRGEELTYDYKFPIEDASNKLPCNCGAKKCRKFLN

Row | Compound | IC50 [1] [µM] | IC50 [2] [µM] | IC50 [3] [µM] | IC50 [4] [µM] | IC50 [5] [µM] | IC50 [6] [µM]
1 | C=CC(=O)N1CCC(c2ccccc2)(c2nnn[nH]2)CC1 | 20 | 4.4 | 3.1 | 28 | 4.9 | 2.4
2 | C=CC(=O)N1CCC(c2ccc(OC)cc2)(c2nnn[nH]2)CC1 | 59 | 16.4 | 8.9 | 56 | 15 | 8.3
3 | C=CC(=O)N1CCC(C(=O)O)(c2ccc(OC)cc2)CC1 | 51 | 30 | 17 | 47 | 43 | 35
4 | C=CC(=O)N1CCC(C(=O)NS(=O)(=O)c2ccccc2)(c2ccccc2)CC1 | 52 | 30 | 21.7 | 53 | 46 | 23
5 | C=CC(=O)N1CCC(C(=O)O)(c2ccccc2)CC1 | 3.6 | 3.9 | 1.8 | 4.8 | 7.1 | 4
6 | C=CC(=O)N1CCC(c2cccc(OCC)c2)(c2nnn[nH]2)CC1 | 43 | 7.4 | 2.6 | 40 | 7.7 | 2.2
7 | C=CC(=O)N1CCC(c2ccc(OCC)cc2)(c2nnn[nH]2)CC1 | 104 | 36 | 10.9 | 131 | 22 | 8.9
8 | C=CC(=O)N1CCC(C(=O)O)(c2ccc(OCC)cc2)CC1 | 15.4 | 4.2 | 2.4 | 16.2 | 3.3 | 1.2
9 | C=CC(=O)N1CCC(C(=O)O)(c2ccc(Cl)cc2)CC1 | 108 | 33 | 31 | 53 | 41 | 33
